Test results: ChEMBL document CHEMBL1155990, “Synthesis of novel pyrazole carboxamide derivatives and discovery of modulators for apoptosis or autophagy in A549 lung cancer cells” (2009)
Active and inactive are the calls of the source. The rule behind the calls is not given here.

Legend:
A549 [1] = test: Anticancer activity against human A549 lung cancer cells assessed as decrease in cell viability at 10 uM after 24 hrs relative to control by MTT assay; type: functional
Outline: (§1)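 A549 cells exposed to compound in culture medium; viability measured by MTT assay and expressed as % of untreated control (100%).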

A549 [2] = test: Anticancer activity against human A549 lung cancer cells assessed as decrease in cell viability at 10 uM after 48 hrs relative to control by MTT assay; type: functional; outline: as §1
A549 [3] = test: Anticancer activity against human A549 lung cancer cells assessed as decrease in cell viability at 20 uM after 24 hrs relative to control by MTT assay; type: functional, cell-based; outline: as §1
A549 [4] = test: Effect on human A549 lung cancer cell morphology assessed as vacuolation of cells at 20 uM after 24 hrs by inverted phase contrast microscopy; type: functional, cell-based
Outline: (§2)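 A549 cells treated at 20 µM; morphology photographed at 200× under an inverted phase contrast microscope.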

A549 [5] = test: Induction of autophagy in human A549 lung cancer cells assessed as acidic vesicle level at 20 uM after 24 hrs by acridine orange staining; type: functional, cell-based
Outline: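 A549 cells treated 24 h; acidic cellular compartment volume visualized by acridine orange staining under fluorescence microscope (200×); compared with control, n = 3.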

A549 [6] = test: Induction of necrosis in human A549 lung cancer cells assessed as LDH activity at 10 uM after 48 hrs; type: functional, cell-based
Outline: (§3)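 A549 cells treated at 10 or 20 µM for 48 h; LDH activity measured in culture medium as necrosis marker; compared with control, n = 4.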

A549 [7] = test: Induction of necrosis in human A549 lung cancer cells assessed as LDH activity at 20 uM after 48 hrs; type: functional, cell-based; outline: as §3
A549 [8] = test: Effect on human A549 lung cancer cell morphology assessed as vacuolation of cells at 20 uM after 48 hrs relative to control by inverted phase contrast microscopy; type: functional, cell-based; outline: as §2
A549 [9] = test: Anticancer activity against human A549 lung cancer cells assessed as decrease in cell viability at 20 uM after 48 hrs relative to control by MTT assay; type: functional; outline: as §1
A549 [10] = test: Effect on human A549 lung cancer cell morphology assessed as rounding and detachment of cells at 20 uM after 24 hrs by inverted phase contrast microscopy; type: functional, cell-based; outline: as §2
A549 [11] = test: Induction of apoptosis in human A549 lung cancer cells assessed as nuclear DNA fragmentation at 20 uM after 48 hrs by hoechst 33258 staining; type: functional, cell-based
Outline: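 A549 cells treated at 20 µM for 48 h; chromatin condensation and DNA fragmentation visualized by Hoechst 33258 staining under fluorescence microscope (200×); compared with control, n = 3.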

A549 [12] = test: Effect on human A549 lung cancer cell morphology assessed as rounding and detachment of cells at 20 uM after 48 hrs relative to control by inverted phase contrast microscopy; type: functional, cell-based; outline: as §2

`CC(C)(C)c1ccc(Cn2nc(-c3ccc(Cl)cc3)cc2C(=O)NCCc2ccc(F)cc2)cc1` was tested, and the Activity (A549 [1]) was “Active”, the Activity (A549 [2]) was “Active” and the Activity (A549 [3]) was “Active”. For the same compound, the Activity (A549 [4]) was “Active”, the Activity (A549 [5]) was “Active” and the Activity (A549 [6]) was “inactive”. The Activity (A549 [7]) was “inactive” and the Activity (A549 [8]) was “Active”.
`CC(C)(C)c1ccc(Cn2nc(-c3ccccc3)cc2C(=O)NCCc2ccccc2F)cc1` was tested, and the Activity (A549 [1]) was “inactive”, the Activity (A549 [2]) was “inactive” and the Activity (A549 [3]) was “inactive”. For the same compound, the Activity (A549 [9]) was “inactive”.
With `COc1cccc(CCNC(=O)c2cc(-c3ccccc3)nn2Cc2ccc(C(C)(C)C)cc2)c1` the Activity (A549 [1]) was “inactive”, the Activity (A549 [2]) was “inactive” and the Activity (A549 [3]) was “inactive”. The Activity (A549 [9]) was “inactive”.
In the case of `CC(C)(C)c1ccc(Cn2nc(-c3ccccc3)cc2C(=O)NCCc2ccc(F)cc2)cc1`, the Activity (A549 [1]) is reported as “inactive”, the Activity (A549 [2]) is reported as “inactive” and the Activity (A549 [3]) is reported as “inactive”. The Activity (A549 [9]) was “inactive”.
`CC(C)(C)c1ccc(Cn2nc(-c3ccc(Cl)cc3)cc2C(=O)NCCc2ccccc2)cc1` was tested, and the Activity (A549 [1]) was 59.32%, the Activity (A549 [2]) was 44.46% and the Activity (A549 [3]) was “Active”. The Activity (A549 [10]) was “Active”, the Activity (A549 [11]) was “Active” and the Activity (A549 [6]) was “inactive”. The Activity (A549 [7]) was “inactive” and the Activity (A549 [12]) was “Active”.
`CC(C)(C)c1ccc(Cn2nc(-c3ccccc3)cc2C(=O)NCCc2ccccc2)cc1` was tested, and the Activity (A549 [1]) was “inactive”, the Activity (A549 [2]) was “inactive” and the Activity (A549 [3]) was “inactive”. For the same compound, the Activity (A549 [9]) was “inactive”.
For `COc1cccc(CCNC(=O)c2cc(-c3ccc(Cl)cc3)nn2Cc2ccc(C(C)(C)C)cc2)c1`, the Activity (A549 [1]) was 45.52%, the Activity (A549 [2]) was 24.07% and the Activity (A549 [3]) was “Active”. For the same compound, the Activity (A549 [9]) was 10.43%, the Activity (A549 [10]) was “Active” and the Activity (A549 [11]) was “Active”. The Activity (A549 [6]) was “inactive”, the Activity (A549 [7]) was “inactive” and the Activity (A549 [12]) was “Active”.
`CC(C)(C)c1ccc(Cn2nc(-c3ccc(Cl)cc3)cc2C(=O)NCCc2ccccc2F)cc1` was tested, and the Activity (A549 [1]) was “Active”, the Activity (A549 [2]) was “Active” and the Activity (A549 [3]) was “Active”. The Activity (A549 [9]) was “Active”, the Activity (A549 [4]) was “Active” and the Activity (A549 [5]) was “Active”. For the same compound, the Activity (A549 [6]) was “inactive”, the Activity (A549 [7]) was “inactive” and the Activity (A549 [12]) was “Active”.
